# In the library only some 1.6% were active in any assay of this set; here they are far more common.
# B2AR ag: human beta-2 adrenergic receptor agonism by FAP | P07550 | Am2.2-beta2AR cells, FAP receptor internalization, flow cytometry | response, % (no concentration beside the values) | actives 0.43% (n = 340,000);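 active = response above a set limit, near 3 SD of response in nonfluorescent compounds, cut at about 42% in these data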
# Target sequence (P07550 whole entry, looked up): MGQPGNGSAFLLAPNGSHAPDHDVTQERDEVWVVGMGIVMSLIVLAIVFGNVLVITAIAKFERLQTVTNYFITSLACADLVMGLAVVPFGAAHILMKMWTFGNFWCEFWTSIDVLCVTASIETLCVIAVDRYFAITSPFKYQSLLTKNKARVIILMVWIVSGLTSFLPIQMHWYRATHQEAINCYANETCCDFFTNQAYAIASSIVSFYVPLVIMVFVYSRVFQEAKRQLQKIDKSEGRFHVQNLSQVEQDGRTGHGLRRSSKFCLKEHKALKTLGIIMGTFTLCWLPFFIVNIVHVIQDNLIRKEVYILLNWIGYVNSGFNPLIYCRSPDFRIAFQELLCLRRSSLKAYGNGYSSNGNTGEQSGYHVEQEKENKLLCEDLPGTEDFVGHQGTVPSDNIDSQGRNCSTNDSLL
# TLR9-MyD88 block: TLR9-MyD88 interaction inhibition; Q9NR96+Q99836; CHO BLA complementation TLR9-MyD88, CCF4 FRET ratio; inhibition, % at 4.98 µM; actives 0.21% (n = 340,000);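 active = inhibition above the mean over all tested compounds plus 3 SD, cut at about 21% in these data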;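 note: 0% = DMSO only wells and 100% = clavulanate BLA inhibitor control wells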
# TLR4-MyD88 BLA: TLR4-MyD88 interaction inhibition in cells | O00206+Q99836 | AID 861 | inhibition, % at 8.4 µM | HeLa CL3-4 TLR4/MyD88 BLA complementation, FRET ratio | actives 0.18% (n = 200,000); in the data active = inhibition above about 25%;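 note: 0% = vehicle and 100% = reference inhibitor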
# NOD2 RIPK2 PPI: blocks binding of human NOD2 to RIPK2. CHO BLA complementation NOD2-RIPK2, CCF4 ratio. inhibition, % at 4.98 µM. actives 0.38% (n = 360,000). AID 624267; in the data active = inhibition above about 21%;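 note: 0% = vehicle only and 100% = reference blocker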
# Dynein transport: blocks dynein driven cargo transport along microtubules; 3617.4 mouse cells, GR-EGFP nuclear translocation imaging; test concentration mostly 20 µM; stimulated with dexamethasone, 1 µM; active compounds read low; z-score, hits read low; actives 0.47% (n = 220,000);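 active = plate z-score of nuclear minus cytoplasmic receptor signal below a set negative limit, without overly bright fluorescence or cell loss, cut at about -3.5 in these data, passing the limit was not always enough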;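 note: z-score of nuclear minus cytoplasmic ring GR-EGFP intensity difference per well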
#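 medium = tetracycline-free induction medium containing charcoal-stripped FBS | also added = 1.0 µM final dexamethasone stimulus | schedule = 48 h induction, 1 h compound, 30 min dex at 37 °C | technique = fixed, Hoechst-stained cells imaged at 10x for EGFP | measure = GR-EGFP nuclear translocation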
# ABHD5 PLIN5 PPI: ABHD5-PLIN5 protein interaction inhibition | Split G. princeps luciferase complementation, luminescence, 4 h | inhibition, % at 4 µM | actives 0.78% (n = 360,000);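 active = inhibition above the mean inhibition across every tested compound plus 3 SD, cut at about 22% in these data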;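 note: 0% = DMSO only wells and the 100% control is not disclosed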
# Beta2AR ag CP1: activates human beta-2 adrenergic receptor; percent response (surface receptor), % at 10 µM; Am2.2-beta2AR cells, FAP surface receptor, flow cytometry; active compounds read low; actives 25% (n = 1,100); AID 540358; shares compounds with B2AR ag;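 active = surface receptor percent response at or below 58%, roughly 3 SD from nonfluorescent compounds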
# FAP fluor counter: counter-screen for beta-2AR agonists: fluorescence in Am2.2 cells; shares compounds with B2AR ag; FAP fluorogen flow cytometry, fluorescence counterscreen; active compounds read low; calls only at 10 µM; 1,100 tested, under 10 active; AID 588765;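 active = percent response below a set limit in fluorescence channel 1 and below 50% in channel 8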
# * = called active by the depositor; i = inactive; · = no result given.
SMILES,B2AR ag,TLR9-MyD88 block,TLR4-MyD88 BLA,NOD2 RIPK2 PPI,Dynein transport,ABHD5 PLIN5 PPI,Beta2AR ag CP1,FAP fluor counter
c1cncc(CNc2nc(-c3cccnc3)nc3ccccc23)c1,-13.5,-2.2,·,-14.0,·,3.6,165.8,i
O=C(CSc1nccc(=O)[nH]1)Nc1cc(C(F)(F)F)ccc1N1CCOCC1,2.9,3.0,·,-15.8,·,-5.0,·,·
O=C(COC(=O)c1ccccc1)c1ccc(Br)cc1,-4.6,5.2,8.5,-7.3,-0.733,-1.0,·,·
COc1ccc(CCNCC(O)c2ccccc2)cc1 (configuration not stated),-0.9,-7.7,-2.2,-9.7,-0.883,-7.3,95.6,i
COc1ccc(OC)c(S(=O)(=O)N(C)CC(=O)N2CCN(c3ccccc3F)CC2)c1,-3.1,4.2,14.2,8.0,1.5,3.3,106.0,i
COCCCN(C(=O)C(C)Oc1ccc(Br)cc1)c1c(N)n(Cc2ccccc2)c(=O)[nH]c1=O (configuration not stated),7.0,2.1,·,2.7,·,-1.1,·,·
COc1ccc(Cl)cc1S(=O)(=O)N(C)CC(=O)N1CCCC1,-1.2,0.6,·,-8.4,·,6.3,·,·
O=c1[nH]c2ccccc2cc1CN(Cc1cccnc1)S(=O)(=O)c1ccc([N+](=O)[O-])cc1,-18.1,14.6,·,4.8,·,0.7,150.7,i
CC(/C=N/n1c(-c2ccc(Cl)cc2)n[nH]c1=S)=C\c1ccco1,-13.3,-8.7,8.6,5.6,-0.366,-1.6,·,·
Cc1cccc(Nc2nnc(-c3ccc(C(=O)N4C[C@H]5C[C@H](C4)c4cccc(=O)n4C5)cc3)c3ccccc23)c1,84.7*,-14.8,7.3,6.5,-0.521,14.3,15.8*,i
CCc1ccc(NC(=O)c2cc(S(=O)(=O)N3CCc4ccccc43)cn2C)cc1,13.5,-5.8,·,9.9,·,2.6,·,·
CCOC(=O)CSCC(=O)N1CCC(Cc2ccccc2)CC1,65.6*,8.3,·,1.8,·,-0.1,90.3,i
COCCNC(=O)C1(C)CCCN(Cc2cc(-c3ccccc3)on2)C1 (configuration not stated),·,·,·,3.3,·,2.2,·,·
COC(=O)CS(=O)(=O)c1ccsc1C(=O)Nc1ccc(F)c(F)c1,46.6*,-10.6,-8.0,-13.8,-1.14,-7.4,100.8,i
CC1(C(=O)NS(=O)(=O)C2CC2)CCCN(C(=O)c2ccc(F)c(Cl)c2)C1 (configuration not stated),·,·,·,-4.4,·,7.0,·,·
CCN(CC)S(=O)(=O)c1ccc(N2CCCC2)c(NC(=O)C2=NN(c3ccccc3)C(=O)CC2)c1,47.3*,6.0,·,0.4,·,-10.7,98.6,i
COc1ccc(OC)c(S(=O)(=O)N(C)CC(=O)N2CCN(c3ccc(F)cc3)CC2)c1,-16.1,-1.1,-3.6,-11.7,-0.715,-2.4,99.9,i
COc1ccc(OC)c(S(=O)(=O)N(C)CC(=O)N2CCN(c3cccc(Cl)c3)CC2)c1,-5.3,0.3,-5.3,9.0,0.726,2.4,131.3,i
CC(C)c1nc2sc3c(NCc4ccccc4)ncnc3c2c2c1COC(C)(C)C2,2.1,-1.8,-9.3,-14.0,0.155,-2.9,113.9,i
CC1CCCN(C(=O)C(C)Sc2nc(-c3ccccc3)cc(C(F)(F)F)n2)C1 (configuration not stated),15.2,-0.5,2.5,-6.3,2.35,-9.4,66.9,i
CCOc1ccc(C2C=C(c3ccccc3)Nc3nnnn32)cc1 (configuration not stated),-5.3,18.6,4.4,1.2,-0.496,0.0,·,·
O=C(NNC(=O)C1CCN(C(=O)Nc2ccccc2)CC1)c1ccc([N+](=O)[O-])cc1,-3.4,-8.7,·,-12.6,·,-0.8,·,·
Fc1ccc(CNc2nc(-c3cccnc3)nc3ccccc23)cc1,-18.1,0.5,·,5.0,·,-3.6,161.1,i
O=C(Nc1cccc(-c2nc3ncccc3o2)c1)c1sc2cc(Cl)ccc2c1Cl,42.4*,-0.2,-0.4,-5.3,0.171,-4.4,12.3*,i
O=C(NC1CCCCCC1)c1ccc(Br)o1,2.3,2.2,·,5.6,·,2.5,·,·
SMILES,B2AR ag,TLR9-MyD88 block,TLR4-MyD88 BLA,NOD2 RIPK2 PPI,Dynein transport,ABHD5 PLIN5 PPI,Beta2AR ag CP1,FAP fluor counter
CCC(NC(=O)c1cc(COc2cncc(Cl)c2)on1)c1ccc(C)cc1 (configuration not stated),-0.8,0.6,·,3.5,·,2.9,87.7,i
Cc1ccccc1N1C(=O)CC(c2c[nH]c3ccccc23)C1=O (configuration not stated),4.4,-4.0,-5.8,-2.8,0.14,2.2,·,·
COc1ccccc1N1CCN(C(=O)CN(C)S(=O)(=O)c2cc(C)ccc2OC)CC1,1.3,5.6,-14.3,6.4,0.0359,2.9,139.3,i
c1coc(-c2cnc3ccccc3n2)c1,·,-10.6,·,-0.3,·,-0.7,·,·
CC(C)C(=O)Nc1ccc2c(c1)C(=O)N(CCC(=O)O)C2=O,42.7*,-3.5,1.1,11.1,-0.59,11.7,104.8,i
Cc1cc(S(=O)(=O)N2CCOCC2)ccc1OCC(=O)Nc1cccc(F)c1,6.6,2.3,·,-2.9,·,-0.4,125.8,i
COc1ccc(C2=NN(C(=O)c3cccc([N+](=O)[O-])c3)C(c3cccc([N+](=O)[O-])c3)C2)cc1 (configuration not stated),-4.6,-8.9,-11.1,-12.1,1.33,-5.7,·,·
CC(C)(C)NC(=O)C(c1ccc(F)cc1)N(Cc1ccccc1Cl)C(=O)c1ccn[nH]1 (configuration not stated),-4.0,-7.2,-11.7,-3.7,-0.316,5.8,98.5,i
c1cncc(-c2nc(NCc3ccc4c(c3)OCO4)c3ccccc3n2)c1,13.4,-4.3,·,2.5,-0.378,5.9,155.1,i
CNc1ncnc2c1ncn2[C@H]1CN(Cc2ccc(Cl)cc2)C[C@@H](CO)O1,·,·,·,-4.8,·,4.0,·,·
CN1CCc2c(sc3nc(SCC(=O)N4CCCCC4)n(-c4ccccc4)c(=O)c23)C1,60.8*,-2.1,·,-16.9,·,4.7,·,i
COc1ccc(C(=O)C(CCCCC(CN(C)C)C(=O)c2ccc(OC)cc2)CN(C)C)cc1 (configuration not stated),-4.3,5.2,17.4,17.6,-0.185,3.4,·,·
COC(=O)[C@@H](NC(=O)c1cc(COc2cncc(Cl)c2)on1)c1ccccc1,2.4,-3.5,·,-5.2,·,-2.5,97.2,i
O=C(CSCc1ccc(Cl)cc1Cl)Nc1nccs1,53.9*,1.4,4.2,5.3,0.735,1.4,94.2,i
COc1ccc(C)cc1S(=O)(=O)N(C)CC(=O)N1CCN(c2ccccc2)CC1,-5.9,-9.6,2.8,8.4,0.386,-9.4,103.8,i
CCC(=O)Nc1cc(-c2cc3ccccc3oc2=O)ccc1OC,-33.6,8.2,0.6,4.8,-0.27,-6.5,·,·
COc1ccc(C=NCCc2ccc(OC)c(OC)c2)cc1OC,·,10.6,·,1.2,·,-7.1,·,·
COc1ccccc1OCCCC(=O)Nc1nccs1,75.7*,-6.9,9.5,11.7,-0.22,-7.2,59.1,i
Cc1c(Br)c([N+](=O)[O-])nn1CCCC(=O)Nc1sc2c(c1C#N)CCC2,59.4*,1.0,1.2,-0.6,-0.19,-15.6,128.2,i
